Compound activity (PubChem BioAssay)
RBBP9 inhibitor = human RBBP9 hydrolase inhibition | O75884 | recombinant RBBP9, FP-Rh probe fluorescence polarization | inhibition, % at 7.94 µM | 220,000 tested, 0.2% active;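 active = inhibition above the campaign mean of all tested compounds plus 3 SD, cut at about 14% in these data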
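Test system: recombinant human RBBP9; Timing: 30 min then 45 min, 25 °C; Detection: fluorescence polarization; Control set: RBBP9 with DMSO as uninhibited control, no-protein wells as full inhibition; Compound dosing: one concentration, 7.94 µM nominal, 0.794% DMSO; Probe or stimulus: FP-Rh activity-based probe, 375 nM before mixing.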
HTRA1 inhibitor = blocks human HTRA1 serine peptidase. inhibition, % at 5.96 µM. Q92743. recombinant HTRA1, FP-rhodamine activity-based probe, fluorescence polarization. AID 504803. 340,000 tested, 0.5% active; in the data active = inhibition above about 36%
ABHD4 inh = ABHD4 (mouse) inhibition, primary FP screen; Q8VD66; purified mABHD4, FP-Rh probe fluorescence polarization; 370,000 tested, 0.54% active; inhibition, % at 8.92 µM; AID 720543;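 active = inhibition exceeding the mean over every tested compound plus 3 SD, cut at about 30% in these data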
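Doses – 8.92 µM, single dose · Material – wild-type mouse ABHD4 protein · Replication – single well per compound (singlicate) · Measure – percent inhibition of probe binding, normalized to plate controls · Schedule – 45 min compound pre-incubation plus 60 min probe step, 25 °C · Detection – fluorescence polarization with parallel and perpendicular emission, 525/598 nm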
SIAE inh = blocks human sialic acid acetylesterase | AID 1053197 | SIAE FP-Rh probe binding, fluorescence polarization | Q9HAT2 | 370,000 tested, 0.69% active | inhibition, % at 9.66 µM;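 active = inhibition above a cutoff: mean of compounds within the control limits plus 3 SD of those, cut at about 17% in these data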
Target sequence (Q9HAT2 whole entry, looked up): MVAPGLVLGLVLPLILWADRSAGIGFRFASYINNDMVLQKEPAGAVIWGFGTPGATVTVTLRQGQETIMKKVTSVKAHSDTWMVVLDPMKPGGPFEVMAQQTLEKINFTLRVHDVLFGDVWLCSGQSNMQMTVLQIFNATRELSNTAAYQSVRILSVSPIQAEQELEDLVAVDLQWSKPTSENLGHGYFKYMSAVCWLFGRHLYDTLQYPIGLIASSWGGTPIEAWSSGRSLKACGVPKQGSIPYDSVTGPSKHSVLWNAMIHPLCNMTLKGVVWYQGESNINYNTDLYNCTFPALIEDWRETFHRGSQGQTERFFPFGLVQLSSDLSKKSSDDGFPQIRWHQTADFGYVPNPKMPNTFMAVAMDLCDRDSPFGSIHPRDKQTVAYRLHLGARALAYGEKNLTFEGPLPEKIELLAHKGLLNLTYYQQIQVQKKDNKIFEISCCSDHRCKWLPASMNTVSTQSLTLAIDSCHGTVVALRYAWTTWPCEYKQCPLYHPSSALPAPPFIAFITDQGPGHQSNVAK
HTRA1 conf = HTRA1 (human) inhibition, confirmation. shares compounds with HTRA1 inhibitor. recombinant HTRA1, FP-rhodamine activity-based probe, fluorescence polarization. inhibition, % at 5.96 µM. 1,600 tested, 66% active. AID 540248;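 active = mean inhibition over three repeats above a set limit taken from the earlier primary screen, cut at about 37% in these data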;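 also: inhibitors block probe binding so polarization drops and inhibition rises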
mABHD4 conf = confirmation of mouse ABHD4 inhibitors; AID 720658; purified mABHD4, FP-Rh probe fluorescence polarization; 1,800 tested, 55% active; shares compounds with ABHD4 inh; inhibition, % at 8.92 µM;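 active = mean inhibition across replicates above the hit cutoff set in the primary screen, cut at about 30% in these data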
Numbers stand for hits; n = inactive; x = no result shown. This is a sample that favours compounds with a hit; in the whole collection about 1.4% have one here.

SMILES | RBBP9 inhibitor | HTRA1 inhibitor | ABHD4 inh | SIAE inh | HTRA1 conf | mABHD4 conf
C=CCn1c(SCC(=O)c2ccc(O)c(O)c2)nnc1-c1ccc(OC)cc1 | x | 56 | 38 | n | 79 | n
O=C1OC(c2ccc3ccccc3c2O)(c2ccc3ccccc3c2O)c2ccccc21 | x | 36 | 44 | n | 44 | 48
O=C(NCc1cccnc1)c1cc(C2CCCCN2C(=O)c2ccc(Cl)cc2)on1 (configuration not stated) | x | x | n | n | x | x
CN1CC=C2C(C#N)=C(N)C(C#N)(C#N)C(CCc3ccccc3)C2C1 (configuration not stated) | n | n | x | x | x | x
Cc1ccc(NC2=CC(=O)C(=O)c3ccccc32)c(C)c1 | x | n | n | n | x | x
CCCCN1CN2CCc3ccccc3C2CS1(=O)=O (configuration not stated) | x | x | n | n | x | x
Cc1ccc(CNC(=O)c2c(-c3ccccc3Cl)noc2C)cc1 | x | n | n | n | x | x
COc1ccc(CNC(=O)Cn2c(=O)n(CCC(=O)N3CCCCC3)c(=O)c3sccc32)cc1 | x | n | n | n | x | x
O=C(O)CSc1cc(NS(=O)(=O)c2ccc(Br)cc2)c2ccccc2c1O | x | 46 | 49 | n | n | 49
O=C1Nc2cc(S(=O)(=O)N3CCCC3)ccc2N2CCCC12 (configuration not stated) | n | n | n | n | x | x
O=C(Nc1nc2ccccc2s1)C1CCCO1 (configuration not stated) | n | n | n | n | x | x
O=C1c2ccccc2C(=O)c2c(Nc3ccc(CCO)cc3)ccc(O)c21 | n | 53 | 48 | n | 81 | 75
Cc1cc(/C=N/Nc2ccc([N+](=O)[O-])cn2)c(C)n1-c1ccc(C(=O)O)cc1 | n | 41 | 41 | n | n | 59
Cc1nc(C)c(-c2csc(Nc3ccc(N)cc3)n2)s1 | x | n | n | n | x | x
O=S(=O)(O)c1cc(Cl)cc(N=Nc2ccc(O)cc2O)c1O | x | 40 | 70 | n | 38 | n
C[C@H]1COc2cc(Br)ccc2S(=O)(=O)N1Cc1cn(Cc2ccc(C(F)(F)F)cc2)nn1 | x | x | n | n | x | x
COc1cc(C=NNc2ccc(S(=O)(=O)Nc3ccccc3C(=O)O)cc2[N+](=O)[O-])ccc1O | x | 49 | 64 | n | 75 | 91
O=C1CC(N(O)c2ccccc2)C(=O)N1c1cc(Cl)cc(Cl)c1 (configuration not stated) | n | 40 | 45 | n | n | n
COc1cc(C(=O)Oc2c(OC)cc(C(=S)N3CCOCC3)cc2OC)cc(OC)c1OC | x | n | n | n | x | x
Cc1cc(C)nc(OC(C(=O)O)C(OCC(C)C)(c2ccccc2)c2ccccc2)n1 (configuration not stated) | x | n | n | n | x | x
Cc1ccc(O)c(N=Cc2cc(Cc3ccccc3)cc([N+](=O)[O-])c2O)c1 | n | 58 | 35 | n | 61 | n
Cc1ccc(NC(=S)NNc2ccc(C(=O)O)cc2[N+](=O)[O-])cc1C | x | 49 | 69 | n | 41 | 47
O=C(O)COc1ccccc1C(Nc1ccccn1)c1cc(Cl)c2cccnc2c1O (configuration not stated) | n | 74 | 33 | n | 84 | n
COC(=O)c1ccccc1NCc1cc(=O)oc2cc(O)c(O)cc12 | x | 65 | 40 | n | 46 | 31
Oc1cccc(/C=N/N=C/c2cccc(O)c2O)c1O | x | 36 | 36 | n | 45 | n
SMILES | RBBP9 inhibitor | HTRA1 inhibitor | ABHD4 inh | SIAE inh | HTRA1 conf | mABHD4 conf
COC(=O)c1ccc(N2C(=O)CC(N3CCOCC3)C2=O)cc1 (configuration not stated) | n | n | n | n | x | x
O=C(O)c1ccccc1NS(=O)(=O)c1ccc(NNC(=S)Nc2ccc(OC(F)F)cc2)c([N+](=O)[O-])c1 | n | 67 | 72 | n | 118 | 140
Oc1c(I)cc(I)c2cccnc12 | n | 72 | 33 | 34 | 66 | n
O=C(CSc1nc2ccccc2c(=O)[nH]1)c1ccc(O)cc1O | n | n | n | n | x | x
O=C(O)c1ccccc1NS(=O)(=O)c1ccc(N/N=C/c2cccc(O)c2O)c([N+](=O)[O-])c1 | x | 74 | 86 | n | 78 | 77
CCOc1cc(CNc2ccc3[nH]c(=O)[nH]c3c2)ccc1OCC(=O)NC(C)(C)C | n | n | n | n | x | x
CCCn1nc([N+](=O)[O-])c(C(C#N)c2nc3ccccc3s2)c(Cl)c1=O (configuration not stated) | n | 76 | 78 | n | 72 | 98
c1cc2c3c(cccc3c1)NN=N2 | x | 37 | 33 | n | n | n
COC(=O)C1=C(C)N(Cc2ccccc2)C(=NCc2cccc(C(F)(F)F)c2)N[C@H]1c1cccc(C(F)(F)F)c1 | x | n | x | x | x | x
C=CCN1C(=O)[C@H](CC(=O)NCCc2ccccc2OC)[C@@]2(C(=O)OCC)CCCC=C12 | x | x | n | n | x | x
O=C(NC1CC1)c1sc2ccccc2c1Cl | x | n | n | n | x | x
Cc1[nH]c2ccccc2c1/C=N/Nc1ccccc1[N+](=O)[O-] | n | 68 | 59 | n | 74 | 73
C=CCn1c(SCC(=O)c2ccc(O)c(O)c2)nnc1-c1ccc(C)cc1 | x | 60 | 34 | n | 66 | n
Cc1[nH]c2ccccc2c1/C=N\NC(=O)c1ccccc1Cl | x | n | n | n | x | x
Cc1cc2cc(CNC(=O)COc3ccccc3)ccc2n1C | n | 45 | 32 | n | n | n
CC1(C(=O)NS(=O)(=O)c2ccccc2)CCN1C(=O)CCc1ccccc1 (configuration not stated) | x | x | n | n | x | x
CCC(=O)NC(/C=C/c1ccccc1)c1cc([N+](=O)[O-])c2cccnc2c1O (configuration not stated) | n | x | n | n | x | x
Cc1ccc(N2NC(=O)/C(=C\c3cc4c(cc3[N+](=O)[O-])OCO4)C2=O)cc1C | n | 63 | 47 | n | 37 | 47
CN(C)[C@H]1CCN(c2ccc3c(c2)O[C@@H]2CCN(C2)S3(=O)=O)C1 | x | x | n | n | x | x
CCOc1cc(N2CCOCC2)c(OCC)cc1NC(=O)CN1C(=O)NC2(CCCCC2C)C1=O (configuration not stated) | x | n | n | n | x | x
O=C(O)C(Cc1ccccc1)N1C(=O)/C(=C/C=C/c2ccco2)SC1=S (configuration not stated) | n | 37 | 42 | n | n | n
O=C1NC(=O)/C(=C/c2cccc3ccccc23)S1 | x | n | n | n | x | x
C=CCNc1sc(C(=O)c2ccccc2)c(N)c1-c1nc2ccccc2s1 | n | n | x | x | x | x
O=[N+]([O-])c1cc(Cc2ccccc2)cc(C=Nc2ccc(N3CCOCC3)cc2)c1O | n | n | x | x | x | x
CCc1ccc(OCC(=O)NNC(=O)c2ccc(NC(=O)C3CC3)cc2)cc1 | x | n | x | x | x | x
Cc1ccc(-c2cc(-c3nnc(SCC(=O)Nc4nccs4)n3N)[nH]n2)cc1 | x | x | n | n | x | x
